This note sets out measurements from ChEMBL document CHEMBL4261600 (Eur J Med Chem, 2018).

pIC50: −log10 of the molar value.

A short description of data set [1]: Tmax in beagle dog at 10 mg/kg, po by LC-MS/MS analysis. The data set is classed as ADME, organism-based, Canis lupus familiaris. Particulars: in vivo.
Data set [2] has as its target Tyrosine-protein kinase ABL2 (Homo sapiens) (UniProt P42684). Description: Binding affinity to wild-type human ABL2 (A248 to G542 residues) expressed in bacterial expression system assessed as remaining unbound target protein level at 1000 nM by Kinomescan method relative to control. An outline of the steps: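 KINOMEscan competitive binding profile at 1 μM inhibitor. Remaining target binding reported as percent of DMSO control.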

The target in data set [3] is Mitogen-activated protein kinase kinase kinase 20 (Homo sapiens) (UniProt Q9NYL2). Description: Binding affinity to wild-type human partial length ZAK (M1 to L331 residues) expressed in bacterial expression system assessed as remaining unbound target protein level at 1000 nM by Kinomescan method relative to control.
The species entered for another data set is Homo sapiens. Description: Selectivity ratio of IC50 for recombinant full length His-tagged human CDK1/CyclinB to IC50 for recombinant full length His-tagged human CDK9/CyclinT1.
Data set [4] is described as follows: MRT (0 to t) in beagle dog at 10 mg/kg, po by LC-MS/MS analysis. The data set is classed as ADME, organism-based, Canis lupus familiaris. Particulars: in vivo.
In data set [5] the target is Dual specificity mitogen-activated protein kinase kinase 3 (Homo sapiens) (UniProt P46734). Description: Binding affinity to wild-type human full length MEK3 (M1 to S318 residues) expressed in mammalian expression system assessed as remaining unbound target protein level at 1000 nM by Kinomescan method relative to control. An outline of the steps:
(§1)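 KINOMEscan competition binding profile across a panel of 468 kinases and mutants, with the inhibitor tested at a single concentration of 1 μM. Binding is reported as percent of control, meaning signal relative to a DMSO control.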

For data set [6], the target named is 5'-AMP-activated protein kinase catalytic subunit alpha-2 (Homo sapiens) (UniProt P54646). Description: Binding affinity to wild-type human partial length AMPK alpha2 (M1 to E306 residues) expressed in bacterial expression system assessed as remaining unbound target protein level at 1000 nM by Kinomescan method relative to control. An outline of the steps:
(§2)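 Profiled in a KINOMEscan binding panel with the inhibitor at a single concentration of 1 μM. Binding to each kinase was read out as percent of control, relative to a DMSO control. Strong binders were defined as those with a percent control value below 1.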

Data set [7] deals with Hepatocyte growth factor receptor (Homo sapiens) (UniProt P08581). Description: Binding affinity to wild-type human partial length MET (D1010 to S1367 residues) expressed in bacterial expression system assessed as remaining unbound target protein level at 1000 nM by Kinomescan method relative to control.
Hepatocyte growth factor receptor (Homo sapiens), sequence (P08581 whole entry, the tested form may be a part): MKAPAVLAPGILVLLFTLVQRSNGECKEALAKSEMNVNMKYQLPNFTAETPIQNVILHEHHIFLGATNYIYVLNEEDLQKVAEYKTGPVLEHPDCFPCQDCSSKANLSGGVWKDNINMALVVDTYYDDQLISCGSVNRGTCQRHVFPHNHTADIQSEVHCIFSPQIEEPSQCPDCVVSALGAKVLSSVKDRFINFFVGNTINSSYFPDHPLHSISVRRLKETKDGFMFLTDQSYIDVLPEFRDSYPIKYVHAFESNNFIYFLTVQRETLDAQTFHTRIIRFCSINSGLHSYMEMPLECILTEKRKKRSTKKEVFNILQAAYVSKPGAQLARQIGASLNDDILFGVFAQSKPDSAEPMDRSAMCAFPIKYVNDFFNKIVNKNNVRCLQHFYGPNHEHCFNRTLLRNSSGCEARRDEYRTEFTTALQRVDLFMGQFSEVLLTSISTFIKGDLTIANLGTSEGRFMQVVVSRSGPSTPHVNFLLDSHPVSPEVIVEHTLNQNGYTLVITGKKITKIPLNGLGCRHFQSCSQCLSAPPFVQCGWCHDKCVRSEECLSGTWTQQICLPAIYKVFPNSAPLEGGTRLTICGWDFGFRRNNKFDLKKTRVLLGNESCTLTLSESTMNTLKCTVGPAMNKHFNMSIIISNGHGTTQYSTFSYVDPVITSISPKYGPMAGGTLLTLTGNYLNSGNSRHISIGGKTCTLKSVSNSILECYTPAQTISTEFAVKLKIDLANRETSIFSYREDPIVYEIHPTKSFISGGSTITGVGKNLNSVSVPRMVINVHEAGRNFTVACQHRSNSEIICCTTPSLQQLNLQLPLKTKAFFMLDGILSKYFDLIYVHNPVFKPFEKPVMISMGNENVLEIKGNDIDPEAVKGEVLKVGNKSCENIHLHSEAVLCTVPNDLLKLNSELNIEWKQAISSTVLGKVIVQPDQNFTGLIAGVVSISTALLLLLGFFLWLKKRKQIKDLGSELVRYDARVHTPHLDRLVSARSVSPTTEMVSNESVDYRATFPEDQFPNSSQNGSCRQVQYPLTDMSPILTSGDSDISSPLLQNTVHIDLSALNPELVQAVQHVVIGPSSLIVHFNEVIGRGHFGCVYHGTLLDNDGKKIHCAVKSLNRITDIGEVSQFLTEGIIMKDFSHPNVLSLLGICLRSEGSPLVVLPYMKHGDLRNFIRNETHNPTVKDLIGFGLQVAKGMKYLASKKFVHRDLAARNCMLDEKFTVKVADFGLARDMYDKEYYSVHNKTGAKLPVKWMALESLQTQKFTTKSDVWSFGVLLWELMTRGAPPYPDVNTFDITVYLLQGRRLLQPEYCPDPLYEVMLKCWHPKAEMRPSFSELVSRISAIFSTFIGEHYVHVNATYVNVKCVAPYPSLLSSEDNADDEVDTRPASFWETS
The test system of data set [8] is Receptor-type tyrosine-protein kinase FLT3 (Homo sapiens), P36888 [UNDEFINED MUTATION]. Description: Binding affinity to human partial length FLT3 ITD/D835V double mutant expressed in bacterial expression system assessed as remaining unbound target protein level at 1000 nM by Kinomescan method relative to control. An outline of the steps:
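KINOMEscan competition-binding profiling across the panel of 468 kinases and mutants, with inhibitor tested at 1 μM. Binding is expressed as percent of control, with DMSO as the reference control.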

The target of data set [9] is Cyclin-dependent kinase-like 2 (Homo sapiens) (UniProt Q92772). Description: Binding affinity to wild-type human partial length CDKL2 (M1 to D327 residues) expressed in bacterial expression system assessed as remaining unbound target protein level at 1000 nM by Kinomescan method relative to control. An outline of the steps: as §1
Data set [10] concerns the target Tyrosine-protein kinase Fes/Fps (Homo sapiens) (UniProt P07332). Description: Binding affinity to wild-type human partial length FES (I527 to R822 residues) expressed in bacterial expression system assessed as remaining unbound target protein level at 1000 nM by Kinomescan method relative to control. An outline of the steps:
(§3)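 KINOMEscan binding panel of 468 kinases/mutants. Inhibitor was tested at a single concentration of 1 μM. Binding is reported as percent of control, defined relative to a DMSO control.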

For data set [11], the target named is Cyclin-dependent kinase 1/cyclin B1 (Homo sapiens, UniProt P06493). Description: Inhibition of recombinant full length His-tagged human CDK1/CyclinB expressed in baculovirus expression system.
The target in data set [12] is Leukocyte tyrosine kinase receptor (Homo sapiens) (UniProt P29376). Description: Binding affinity to wild-type human partial length LTK (P422 to S744 residues) expressed in bacterial expression system assessed as remaining unbound target protein level at 1000 nM by Kinomescan method relative to control. An outline of the steps: as §3
Leukocyte tyrosine kinase receptor (Homo sapiens), sequence (P29376 whole entry, the tested form may be a part): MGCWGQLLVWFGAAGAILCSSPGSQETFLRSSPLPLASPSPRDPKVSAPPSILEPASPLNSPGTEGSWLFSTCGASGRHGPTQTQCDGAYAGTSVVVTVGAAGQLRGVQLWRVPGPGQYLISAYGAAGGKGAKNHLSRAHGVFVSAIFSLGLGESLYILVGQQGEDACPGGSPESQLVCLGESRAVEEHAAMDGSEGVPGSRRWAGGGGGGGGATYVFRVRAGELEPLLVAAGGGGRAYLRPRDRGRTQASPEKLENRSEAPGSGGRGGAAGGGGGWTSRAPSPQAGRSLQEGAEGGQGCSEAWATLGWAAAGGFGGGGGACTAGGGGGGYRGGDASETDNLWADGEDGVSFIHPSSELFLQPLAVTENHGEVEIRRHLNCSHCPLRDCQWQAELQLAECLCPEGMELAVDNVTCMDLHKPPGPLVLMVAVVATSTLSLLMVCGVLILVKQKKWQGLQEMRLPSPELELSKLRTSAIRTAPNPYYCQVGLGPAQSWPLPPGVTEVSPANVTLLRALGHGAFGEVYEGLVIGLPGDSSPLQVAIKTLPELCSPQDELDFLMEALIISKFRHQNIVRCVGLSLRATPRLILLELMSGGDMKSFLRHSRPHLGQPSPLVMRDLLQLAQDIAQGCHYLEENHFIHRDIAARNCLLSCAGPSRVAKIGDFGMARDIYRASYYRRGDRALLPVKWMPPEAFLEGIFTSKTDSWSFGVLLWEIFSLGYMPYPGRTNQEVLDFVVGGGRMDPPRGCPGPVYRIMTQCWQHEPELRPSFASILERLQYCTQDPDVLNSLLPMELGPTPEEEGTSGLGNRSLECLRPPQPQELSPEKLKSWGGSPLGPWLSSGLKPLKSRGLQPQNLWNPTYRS
Data set [13] addresses Ankyrin repeat and protein kinase domain-containing protein 1 (Homo sapiens) (UniProt Q8NFD2). Description: Binding affinity to wild-type human partial length ANKK1 (M1 to A305 residues) expressed in mammalian expression system assessed as remaining unbound target protein level at 1000 nM by Kinomescan method relative to control. An outline of the steps: as §2
The target of data set [14] is Phosphatidylinositol 4-phosphate 5-kinase type-1 alpha (Homo sapiens) (UniProt Q99755). Description: Binding affinity to wild-type human full length PIP5K1A (M1 to H562 residues) expressed in bacterial expression system assessed as remaining unbound target protein level at 1000 nM by Kinomescan method relative to control. An outline of the steps:
as §2

Data set [15] can be described thus: MRT (0 to t) in beagle dog at 2 mg/kg, iv by LC-MS/MS analysis. Type of data set: ADME, organism-based, Canis lupus familiaris. As to conditions: in vivo.

Tyrosine-protein kinase ABL2 (Homo sapiens), sequence (P42684 whole entry, the tested form may be a part): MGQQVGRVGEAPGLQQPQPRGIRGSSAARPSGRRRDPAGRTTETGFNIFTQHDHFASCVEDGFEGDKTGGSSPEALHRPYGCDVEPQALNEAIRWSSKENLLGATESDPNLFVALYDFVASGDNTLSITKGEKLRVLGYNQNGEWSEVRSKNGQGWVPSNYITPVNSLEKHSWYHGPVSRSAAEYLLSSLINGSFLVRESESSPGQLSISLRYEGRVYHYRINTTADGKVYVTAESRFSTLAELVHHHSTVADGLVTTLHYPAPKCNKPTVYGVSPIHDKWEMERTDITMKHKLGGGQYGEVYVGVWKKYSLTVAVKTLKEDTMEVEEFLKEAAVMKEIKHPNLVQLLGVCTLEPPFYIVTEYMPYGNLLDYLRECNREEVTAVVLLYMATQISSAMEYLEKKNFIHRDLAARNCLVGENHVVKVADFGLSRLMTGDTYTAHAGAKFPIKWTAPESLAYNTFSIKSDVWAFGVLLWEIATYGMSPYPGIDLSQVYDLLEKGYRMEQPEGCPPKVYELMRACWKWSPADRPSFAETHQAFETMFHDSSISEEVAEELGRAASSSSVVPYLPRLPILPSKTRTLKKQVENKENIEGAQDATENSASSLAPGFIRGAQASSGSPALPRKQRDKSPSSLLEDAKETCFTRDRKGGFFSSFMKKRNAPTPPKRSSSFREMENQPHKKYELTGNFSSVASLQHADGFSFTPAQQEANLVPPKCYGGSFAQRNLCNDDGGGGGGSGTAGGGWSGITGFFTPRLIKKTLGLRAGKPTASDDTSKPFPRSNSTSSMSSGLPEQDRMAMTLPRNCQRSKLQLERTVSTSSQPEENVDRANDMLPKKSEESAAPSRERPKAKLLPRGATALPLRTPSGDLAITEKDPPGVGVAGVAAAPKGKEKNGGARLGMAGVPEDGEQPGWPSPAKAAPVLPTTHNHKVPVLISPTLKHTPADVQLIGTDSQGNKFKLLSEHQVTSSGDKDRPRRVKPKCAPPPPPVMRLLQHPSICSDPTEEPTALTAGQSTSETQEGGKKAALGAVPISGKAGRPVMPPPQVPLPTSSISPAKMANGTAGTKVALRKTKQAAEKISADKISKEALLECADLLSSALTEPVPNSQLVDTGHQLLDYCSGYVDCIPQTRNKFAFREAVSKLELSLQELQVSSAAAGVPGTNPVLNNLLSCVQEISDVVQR
Receptor-type tyrosine-protein kinase FLT3 (Homo sapiens), P36888 [UNDEFINED MUTATION], sequence (P36888 whole entry, looked up, stated change not applied): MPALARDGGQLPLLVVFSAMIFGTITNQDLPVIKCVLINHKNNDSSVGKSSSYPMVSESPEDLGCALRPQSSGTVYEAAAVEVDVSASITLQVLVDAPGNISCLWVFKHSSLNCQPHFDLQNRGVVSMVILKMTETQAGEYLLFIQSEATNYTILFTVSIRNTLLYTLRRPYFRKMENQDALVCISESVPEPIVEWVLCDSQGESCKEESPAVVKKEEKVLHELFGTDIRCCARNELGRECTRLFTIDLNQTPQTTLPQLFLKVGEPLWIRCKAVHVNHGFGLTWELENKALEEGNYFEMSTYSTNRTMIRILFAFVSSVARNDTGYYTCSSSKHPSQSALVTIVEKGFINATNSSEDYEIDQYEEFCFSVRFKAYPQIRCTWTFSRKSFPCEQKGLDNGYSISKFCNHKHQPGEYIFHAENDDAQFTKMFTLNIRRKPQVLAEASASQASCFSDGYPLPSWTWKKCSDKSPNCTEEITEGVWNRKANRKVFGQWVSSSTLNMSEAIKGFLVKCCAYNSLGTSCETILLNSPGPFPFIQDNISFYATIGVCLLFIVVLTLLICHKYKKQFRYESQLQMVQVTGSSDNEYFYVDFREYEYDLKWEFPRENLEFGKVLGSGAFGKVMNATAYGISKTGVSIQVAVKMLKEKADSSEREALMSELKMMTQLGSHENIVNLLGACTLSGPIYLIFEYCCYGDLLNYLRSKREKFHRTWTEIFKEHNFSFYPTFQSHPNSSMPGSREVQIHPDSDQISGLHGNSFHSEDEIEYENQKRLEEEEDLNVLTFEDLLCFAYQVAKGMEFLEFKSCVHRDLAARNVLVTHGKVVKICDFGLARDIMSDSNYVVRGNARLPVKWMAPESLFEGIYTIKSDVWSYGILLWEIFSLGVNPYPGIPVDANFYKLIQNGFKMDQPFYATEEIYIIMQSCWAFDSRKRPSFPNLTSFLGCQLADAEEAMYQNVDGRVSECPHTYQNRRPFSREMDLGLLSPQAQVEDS
Dual specificity mitogen-activated protein kinase kinase 3 (Homo sapiens), sequence (P46734 whole entry, the tested form may be a part): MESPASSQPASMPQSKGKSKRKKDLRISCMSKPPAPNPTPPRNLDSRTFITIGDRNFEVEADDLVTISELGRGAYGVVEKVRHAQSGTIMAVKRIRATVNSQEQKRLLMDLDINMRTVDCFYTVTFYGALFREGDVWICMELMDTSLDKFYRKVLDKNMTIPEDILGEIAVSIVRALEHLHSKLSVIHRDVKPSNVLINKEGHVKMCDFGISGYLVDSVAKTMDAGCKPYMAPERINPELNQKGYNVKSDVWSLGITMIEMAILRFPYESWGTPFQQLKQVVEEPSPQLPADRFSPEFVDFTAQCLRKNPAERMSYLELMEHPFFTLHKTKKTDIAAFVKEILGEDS

As for `COCCN[C@H]1CC[C@H](Nc2cc(-c3csc(NCC4(C#N)CCOCC4)n3)c(Cl)cn2)CC1`, the time of peak concentration (Tmax) in [1] amounted to 1.33 h. Besides, the Activity was found to be 77% in data set [2]; 96% in data set [3]; 86% in [5]; 100% in data set [6]; 73% in data set [7]; 65% in data set [8]. In addition, the Activity came out at 63% in data set [9]; 99% in [10]; 95% in data set [12]; 100% in data set [13]; 100% in [14]. In the data set filed under Homo sapiens, the Ratio IC50 is more than 1000. In addition, the results for the MRT last in data set [4] and in data set [15] were 3.59 h and 9.36 h, respectively. Moreover, the pIC50 in data set [11] was 5.87.
